Source: ChEMBL document CHEMBL5247621, “From dopamine 4 to sigma 1: Synthesis, SAR and biological characterization of a piperidine scaffold of σ1 modulators” (Eur J Med Chem, 2022)

Tests used:
[1] = target: T1, Sigma non-opioid intracellular receptor 1 (Homo sapiens, UniProt Q99720); experiment: Displacement of [3H] Pentazocine from sigma 1 receptor in HEK293 cell membrane; format: cell membranes
[2] = target: Sigma intracellular receptor 2 (Homo sapiens, UniProt Q5BJF2); experiment: Displacement of [3H]DTG from sigma-2 receptor in HEK293 cell membrane assessed as inhibition constant; format: cell membranes
Method in brief: (§1)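 Competitive radioligand binding in membranes harvested from HEK293 cells, with one radioligand per target: [3H]N-methylspiperone for D2, D3 and D4; [3H]SCH23390 for D1 and D5; [3H]pentazocine for σ1; [3H]DTG for σ2. Ki derived from inhibition of binding, each run in triplicate.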

D(1A) dopamine receptor = D(1A) dopamine receptor (Homo sapiens, UniProt P21728); experiment: Displacement of [3H]SCH23390 from D1 receptor in HEK293 cell membrane assessed as inhibition constant; format: cell membranes; method in brief: as §1
[3] = Plasma protein binding in mouse assessed as unbound fraction; format: ADME
Method in brief: (§2)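 Plasma protein binding by equilibrium dialysis in human or mouse plasma, reported as fraction unbound (fu).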

[4] = target: T2, D(4) dopamine receptor (Homo sapiens) (UniProt P21917); experiment: Displacement of [3H]N-methylspiperone from D4 receptor in HEK293 cell membrane assessed as inhibition constant at 10 uM relative to control; format: cell membranes; set-up: scale not given: the % may be the effect or the level left
T2 sequence (whole entry): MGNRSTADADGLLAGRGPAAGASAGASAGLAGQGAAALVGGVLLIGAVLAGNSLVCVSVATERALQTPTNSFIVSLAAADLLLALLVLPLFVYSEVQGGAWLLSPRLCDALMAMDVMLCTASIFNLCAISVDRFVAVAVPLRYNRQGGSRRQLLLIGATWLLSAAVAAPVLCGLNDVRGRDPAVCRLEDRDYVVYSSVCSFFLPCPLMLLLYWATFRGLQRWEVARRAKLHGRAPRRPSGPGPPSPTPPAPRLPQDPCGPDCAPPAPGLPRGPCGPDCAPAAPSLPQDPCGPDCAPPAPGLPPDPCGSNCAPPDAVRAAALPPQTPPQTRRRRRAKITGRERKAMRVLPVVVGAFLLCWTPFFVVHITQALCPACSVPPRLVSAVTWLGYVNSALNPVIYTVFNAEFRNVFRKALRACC

[5] = Plasma protein binding in human assessed as unbound fraction; format: ADME, cell-free; method in brief: as §2
D(4) dopamine receptor = target: T3, D(4) dopamine receptor (Homo sapiens, UniProt P21917); experiment: Displacement of [3H]N-methylspiperone from D4 receptor in HEK293 cell membrane; format: cell membranes; details: read-out: Ki
T3 sequence (P21917 whole entry): T2 sequence (whole entry)

[6] = Tmax in mouse plasma at 5 mg/kg, ip measured after 24 hrs; format: ADME, organism-based; details: in vivo
Method in brief: (§3)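 Discrete mouse study, single intraperitoneal dose of 5 mg/kg in 10% DMSO/10% Cremophor EL/30% PEG400/50% water. Plasma and brain concentrations followed over 24 h. Parameters estimated by non-compartmental analysis.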

[7] = Tmax in mouse brain at 5 mg/kg, ip measured after 24 hrs; format: ADME, organism-based; details: in vivo; method in brief: as §3
[8] = Cmax in mouse brain at 5 mg/kg, ip measured after 24 hrs; format: ADME, organism-based; set-up: time 24 hrs, dose 5 mg/kg, route ip; method in brief: as §3
[9] = Half life in mouse plasma at 5 mg/kg, ip measured after 24 hrs; format: ADME, organism-based; details: in vivo; method in brief: as §3
[10] = Ratio of total drug concentration in mouse brain to plasma at 5 mg/kg, ip measured after 1 hr; format: ADME, organism-based
Method in brief: (§4)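 Mice received 5 mg/kg IP in 10% DMSO/10% Cremophor EL/30% PEG400/50% water. Kp is total brain concentration divided by total plasma concentration, taken at 1 h and 5 h post-dose.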

[11] = Ratio of free drug concentration in mouse brain to plasma at 5 mg/kg, ip measured after 5 hrs; format: ADME, organism-based; details: read-out: K(p,uu,brain)
Method in brief: (§5)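 Mice received 5 mg/kg IP in 10% DMSO/10% Cremophor EL/30% PEG400/50% water. Kp,uu is free brain over free plasma concentration at 1 h and 5 h. Free levels are corrected with unbound fractions measured in mouse plasma protein binding and in mouse brain homogenate binding.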

[12] = Cmax in mouse plasma at 5 mg/kg, ip measured after 24 hrs; format: ADME, organism-based; set-up: dose 5 mg/kg, time 24 hrs, route ip; details: in vivo; method in brief: as §3
[13] = Mean residence time in mouse plasma at 5 mg/kg, ip measured after 24 hrs; format: ADME, organism-based; details: in vivo; method in brief: as §3
[14] = Ratio of total drug concentration in mouse brain to plasma at 5 mg/kg, ip measured after 5 hrs; format: ADME, organism-based; method in brief: as §4
[15] = AUC(infinity) in mouse plasma at 5 mg/kg, ip measured after 24 hrs; format: ADME, organism-based; set-up: dose 5 mg/kg, time 24 hrs, route ip; details: in vivo; method in brief: as §3
[16] = Ratio of free drug concentration in mouse brain to plasma at 5 mg/kg, ip measured after 1 hr; format: ADME, organism-based; method in brief: as §5
[17] = AUC(infinity) in mouse brain at 5 mg/kg, ip measured after 24 hrs; format: ADME, organism-based; set-up: dose 5 mg/kg, time 24 hrs, route ip; method in brief: as §3
[18] = Half life in mouse brain at 5 mg/kg, ip measured after 24 hrs; format: ADME, organism-based; details: in vivo; method in brief: as §3
[19] = target: T1, Sigma non-opioid intracellular receptor 1; experiment: Binding affinity to sigma 1 receptor in human Jurkat cells; format: cell-based
[20] = Mean residence time in mouse brain at 5 mg/kg, ip measured after 24 hrs; format: ADME, organism-based; details: in vivo; method in brief: as §3
D(1B) dopamine receptor = D(1B) dopamine receptor (Homo sapiens, UniProt P21918); experiment: Displacement of [3H]SCH23390 from D5 receptor in HEK293 cell membrane assessed as inhibition constant; format: cell membranes; method in brief: as §1
D(2) dopamine receptor = D(2) dopamine receptor (Homo sapiens, UniProt P14416); experiment: Displacement of [3H]N-methylspiperone from D2 receptor in HEK293 cell membrane assessed as inhibition constant; format: cell membranes; method in brief: as §1
D(3) dopamine receptor = D(3) dopamine receptor (Homo sapiens, UniProt P35462); experiment: Displacement of [3H]N-methylspiperone from D3 receptor in HEK293 cell membrane assessed as inhibition constant; format: cell membranes; method in brief: as §1
D(3) dopamine receptor, sequence (P35462 whole entry): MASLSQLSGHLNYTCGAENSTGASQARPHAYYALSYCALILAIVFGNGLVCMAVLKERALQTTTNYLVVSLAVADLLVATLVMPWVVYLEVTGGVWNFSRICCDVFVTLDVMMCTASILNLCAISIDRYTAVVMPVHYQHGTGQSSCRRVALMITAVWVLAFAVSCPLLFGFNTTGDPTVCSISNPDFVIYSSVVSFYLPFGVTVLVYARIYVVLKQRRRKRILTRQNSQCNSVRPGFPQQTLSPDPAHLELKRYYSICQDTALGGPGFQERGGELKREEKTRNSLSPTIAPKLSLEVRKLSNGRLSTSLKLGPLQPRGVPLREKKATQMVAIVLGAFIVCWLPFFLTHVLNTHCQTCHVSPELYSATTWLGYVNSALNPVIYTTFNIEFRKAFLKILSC

T1 sequence (Q99720 whole entry): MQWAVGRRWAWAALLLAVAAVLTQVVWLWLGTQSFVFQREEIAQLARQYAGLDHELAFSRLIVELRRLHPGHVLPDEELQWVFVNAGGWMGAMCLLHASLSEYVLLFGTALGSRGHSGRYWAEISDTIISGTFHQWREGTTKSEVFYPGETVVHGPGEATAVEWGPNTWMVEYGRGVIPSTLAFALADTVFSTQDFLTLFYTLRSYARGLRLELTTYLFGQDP
D(1A) dopamine receptor, sequence (P21728 whole entry): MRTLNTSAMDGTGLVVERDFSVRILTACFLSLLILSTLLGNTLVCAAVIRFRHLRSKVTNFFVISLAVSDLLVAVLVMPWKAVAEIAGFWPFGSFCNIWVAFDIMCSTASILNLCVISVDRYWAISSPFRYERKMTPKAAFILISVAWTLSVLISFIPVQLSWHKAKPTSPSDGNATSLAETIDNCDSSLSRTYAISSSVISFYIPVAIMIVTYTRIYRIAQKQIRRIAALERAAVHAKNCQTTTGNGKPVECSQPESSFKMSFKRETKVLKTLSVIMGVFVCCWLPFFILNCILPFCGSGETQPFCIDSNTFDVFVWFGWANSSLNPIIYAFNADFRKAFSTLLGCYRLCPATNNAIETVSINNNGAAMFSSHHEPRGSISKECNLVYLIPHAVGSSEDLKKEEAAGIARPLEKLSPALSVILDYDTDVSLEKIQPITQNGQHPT
Sigma intracellular receptor 2, sequence (Q5BJF2 whole entry): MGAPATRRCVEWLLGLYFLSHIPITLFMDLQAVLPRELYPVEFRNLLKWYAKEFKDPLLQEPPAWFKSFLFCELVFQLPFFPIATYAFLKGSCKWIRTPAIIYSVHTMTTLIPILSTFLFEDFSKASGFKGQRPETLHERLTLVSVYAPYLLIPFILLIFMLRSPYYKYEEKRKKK
D(1B) dopamine receptor, sequence (P21918 whole entry): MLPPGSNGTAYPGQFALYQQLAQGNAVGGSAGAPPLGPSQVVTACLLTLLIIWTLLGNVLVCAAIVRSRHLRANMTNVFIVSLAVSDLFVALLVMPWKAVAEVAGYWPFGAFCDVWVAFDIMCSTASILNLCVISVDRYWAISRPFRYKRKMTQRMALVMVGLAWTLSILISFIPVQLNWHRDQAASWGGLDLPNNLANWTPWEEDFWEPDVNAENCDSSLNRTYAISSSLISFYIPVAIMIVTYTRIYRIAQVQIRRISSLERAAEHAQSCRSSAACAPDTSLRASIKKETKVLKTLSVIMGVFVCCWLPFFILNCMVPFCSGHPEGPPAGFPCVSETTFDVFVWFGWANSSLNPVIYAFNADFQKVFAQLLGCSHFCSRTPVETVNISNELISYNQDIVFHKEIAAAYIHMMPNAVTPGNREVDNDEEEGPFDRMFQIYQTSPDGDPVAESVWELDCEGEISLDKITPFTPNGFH
D(2) dopamine receptor, sequence (P14416 whole entry): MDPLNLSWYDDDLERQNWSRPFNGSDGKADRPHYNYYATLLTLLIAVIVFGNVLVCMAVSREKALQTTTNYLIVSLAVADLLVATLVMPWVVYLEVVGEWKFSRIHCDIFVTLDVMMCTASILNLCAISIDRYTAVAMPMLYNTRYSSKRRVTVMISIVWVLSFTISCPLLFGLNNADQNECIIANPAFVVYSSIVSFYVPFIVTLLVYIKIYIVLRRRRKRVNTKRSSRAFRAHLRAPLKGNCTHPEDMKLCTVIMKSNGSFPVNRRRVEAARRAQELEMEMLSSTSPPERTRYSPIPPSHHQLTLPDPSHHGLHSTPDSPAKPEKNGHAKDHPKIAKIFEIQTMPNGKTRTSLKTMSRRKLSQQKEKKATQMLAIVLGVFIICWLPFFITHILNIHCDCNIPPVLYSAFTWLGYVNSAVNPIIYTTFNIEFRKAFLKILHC

SMILES: Cc1c(Cl)cccc1NC(=O)CN1CCC(OCc2ccc(Cl)c(F)c2)CC1
- Ki ([1]; read-out: Ki): 97 nM

SMILES: Fc1cc(COC2CCN(Cc3cn4ccccc4n3)CC2)ccc1Cl
- Ki ([1]; read-out: Ki): 2.3 nM

SMILES: Cc1ccccc1CO[C@H]1CCCN(Cc2ccc3c(cnn3C)c2)C1
- Ki [2]: 239 nM
- Ki ([1]; read-out: Ki): 37 nM
- Ki (D(1A) dopamine receptor): > 10000 nM
- Fu [3]: 8.8%
- Activity [4]: 65%
- Fu [5]: 4.3%

SMILES: Cc1cccc(CO[C@H]2CCCN(Cc3cc4ccc(Cl)cc4[nH]3)C2)n1
- Ki ([1]; read-out: Ki): 52 nM

SMILES: c1ccc(OC[C@@H]2CN(Cc3ccc4[nH]ccc4c3)CCO2)cc1
- Ki (D(4) dopamine receptor): 3.3 nM
- Ki ([1]; read-out: Ki): 44 nM

SMILES: Cc1c(Cl)cccc1NC(=O)CN1CCC2(CCCN(Cc3ccc(F)c(F)c3)C2)C1 (stereo not drawn)
- Ki ([1]; read-out: Ki): 19 nM
- Activity [4]: 23%

SMILES: Cc1csc(OC[C@@H]2CN(Cc3cc4ccc(Cl)cc4[nH]3)CCO2)n1
- Ki (D(4) dopamine receptor): 169 nM
- Ki ([1]; read-out: Ki): 388 nM

SMILES: Cn1cnc2cc(CN3CCC(OCc4ccc(Cl)c(F)c4)CC3)ccc21
- Ki ([1]; read-out: Ki): 31 nM
- Fu [3]: 75%
- Activity [4]: 48%
- Fu [5]: 13%

SMILES: Fc1cc(COC2CCN(Cc3ccc4[nH]cnc4c3)CC2)ccc1Cl
- Tmax [6]: 0.67 h
- Tmax [7]: 1.67 h
- Cmax [8]: 1890 ng/mL
- t1/2 [9]: 3.68 h
- Kp [10]: 4.94
- Ki (D(4) dopamine receptor): 1160 nM
- Kp uu at 5 h [11]: 4.88
- Cmax [12]: 401 ng/mL
- Ki [2]: 70 nM
- MRT [13]: 4.54 h
- Kp at 5 h [14]: 2.4
- AUC [15]: 2225 ng·h/mL
- Ki ([1]; read-out: Ki): 3.1 nM
- Ki (D(1A) dopamine receptor): > 10000 nM
- K(p,uu,brain) [16]: 2.43
- AUC(0-inf) [17]: 13900 ng·h/mL
- t1/2 [18]: 6.88 h
- Ki [19]: 3.9 nM
- MRT [20]: 8.3 h

SMILES: COc1ccc(CN2CCC[C@H](OCc3cccc(F)c3)C2)cc1F
- Ki ([1]; read-out: Ki): 4.3 nM

SMILES: FC(F)(F)c1cccc(COC2CCN(Cc3cn4ccccc4n3)CC2)c1
- Ki (D(4) dopamine receptor): 175 nM
- Ki ([1]; read-out: Ki): 3.5 nM
- Fu [3]: 8.8%
- Fu [5]: 2.2%

SMILES: COc1ccc(CN2CCO[C@H](COc3ccccc3)C2)cc1F
- Ki (D(4) dopamine receptor): 5 nM
- Ki ([1]; read-out: Ki): 41 nM

SMILES: Fc1ccc(CN2CCCC23CCN(Cc2cc4ccc(Cl)cc4[nH]2)C3)cc1F (stereo not drawn)
- Ki (D(4) dopamine receptor): 268 nM
- Ki [2]: 23 nM
- Ki (D(1B) dopamine receptor): > 10000 nM
- Ki ([1]; read-out: Ki): 5.5 nM
- Ki ([1]; read-out: pKi (converted)): 5.37 nM
- Ki (D(2) dopamine receptor): > 10000 nM
- Ki (D(1A) dopamine receptor): 2370 nM
- Ki (D(3) dopamine receptor): 118 nM

SMILES: Fc1ccc(CN2CCCC3(CCN(Cc4cc5ccc(Cl)cc5[nH]4)C3)C2)cc1F (stereo not drawn)
- Ki [2]: 30 nM
- Ki (D(1B) dopamine receptor): > 10000 nM
- Ki ([1]; read-out: Ki): 7.1 nM
- Ki (D(2) dopamine receptor): > 10000 nM
- Ki (D(1A) dopamine receptor): 1530 nM
- Activity [4]: 39%
- Ki (D(3) dopamine receptor): 345 nM

SMILES: Cc1c(Cl)cccc1NC(=O)CN1CCC2(CCCN2Cc2ccc(F)c(F)c2)C1 (stereo not drawn)
- Ki (D(4) dopamine receptor): 1700 nM
- Ki [2]: 43 nM
- Ki ([1]; read-out: Ki): 14 nM
- Ki (D(1A) dopamine receptor): > 10000 nM

SMILES: Fc1ccc(CN2CCCC23CCN(Cc2cn4ccccc4n2)C3)cc1F (stereo not drawn)
- Ki [2]: 23 nM
- Ki ([1]; read-out: Ki): 3.6 nM
- Ki (D(1A) dopamine receptor): > 10000 nM
- Fu [3]: 30.2%
- Activity [4]: -0.7%
- Fu [5]: 2.7%

SMILES: COc1ccc(CN2CCC[C@H](OCc3ccc(C)cc3)C2)cc1F
- Ki ([1]; read-out: Ki): 5.5 nM
- Fu [3]: 2.5%
- Fu [5]: 1.3%
